KCNK3 inh: human KCNK3 channel inhibitors, primary screen, CHO cells, FluxOR thallium flux, B-score; B-score at 10 µM; FluxOR fluorescence; stronger effect = lower value; Potassium channel subfamily K member 3 (Homo sapiens), O14649; 340,000 tested, 0.84% active;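 active = B-score under library mean minus 4 SD, starting fluorescence ratio at most library mean plus 5 SD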;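 note: more negative B-score means stronger inhibition of thallium flux through KCNK3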
Kir21 block: inhibitors of mouse Kir2.1 inward-rectifier potassium channel; Inward rectifier potassium channel 2 (Mus musculus), P35561; HEK293-Kir2.1, FluxOR thallium flux fluorescence; stronger effect = lower value; B-score at 10 µM; 310,000 tested, 0.85% active; AID 1672, 2009;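 active = fluorescence ratio B-score at or below minus 3 SD of library scores, with starting-brightness B-score within 2 SD, cut at about -4.2 in these data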;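 note: channel flux triggered by added potassium and thallium sulfate stimulus; B-score of peak minus minimum fluorescence over baseline after thallium stimulus; more negative B-score means stronger Kir2.1 block with less thallium influx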
Target sequence (P35561 whole entry, looked up): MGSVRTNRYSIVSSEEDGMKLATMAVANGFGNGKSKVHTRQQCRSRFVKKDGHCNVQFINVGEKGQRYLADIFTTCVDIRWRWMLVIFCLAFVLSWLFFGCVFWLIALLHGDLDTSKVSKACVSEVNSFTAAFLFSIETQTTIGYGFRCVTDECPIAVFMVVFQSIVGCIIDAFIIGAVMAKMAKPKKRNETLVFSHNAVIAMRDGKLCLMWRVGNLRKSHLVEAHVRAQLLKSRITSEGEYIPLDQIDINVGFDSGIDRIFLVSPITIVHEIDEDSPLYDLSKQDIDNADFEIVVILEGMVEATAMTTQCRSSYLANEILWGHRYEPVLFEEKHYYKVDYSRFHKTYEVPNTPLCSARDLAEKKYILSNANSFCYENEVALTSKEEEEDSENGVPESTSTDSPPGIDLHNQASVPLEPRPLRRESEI
KCNQ1 block: inhibitors of human KCNQ1 channel, primary screen, cell-based, thallium flux, high-throughput; CHO-K1 KCNQ1, FluxOR thallium flux fluorescence; stronger effect = higher value; 310,000 tested, 1.3% active; AID 2642, 2010; B-score at 10 µM;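 active = compounds whose thallium flux B-score, printed positive for inhibition, exceeds three library SD while starting fluorescence stays within three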;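 note: channel opened by potassium depolarization with thallium stimulus after 20 min compound exposure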
KCNK9 block: KCNK9 potassium channel inhibitors, primary screen, HEK293 cells, thallium flux. FluxOR thallium flux fluorescence; stronger effect = lower value. B-score at 10 µM. 310,000 tested, 1.2% active;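 active = ratio B-score over 3 SD below the library mean, with starting fluorescence within 5 SD of its mean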;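 note: negative B-score means less thallium flux so channel inhibition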
KCNQ1 pot: potentiators or activators of KCNQ1 channel, primary screen, cell-based, thallium flux, high-throughput. Potassium voltage-gated channel subfamily KQT member 1 (Homo sapiens), P51787. CHO-K1 KCNQ1, thallium flux FluxOR fluorescence; stronger effect = higher value. B-score at 10 µM. 310,000 tested, 0.35% active. AID 2648, 2010;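 active = fluorescence ratio B-score, a plate-corrected score, at least three library SD, with initial intensity B-score within 5 SD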
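System: CHO-K1 cells stably expressing KCNQ1 / Medium: assay buffer for compound exposure, DMSO matched across wells / Reagent: thallium- and potassium-containing depolarizing buffer / Compound: one concentration, matched DMSO / Incubation: 20 min compound pretreatment at room temperature / Measured by: kinetic FluxOR fluorescence, 10 s baseline plus 110 s post-stimulus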
hERG rescue: hERG rescue from dofetilide block, primary screen, cell-based, CHO-hERG, FluxOR thallium flux, dofetilide IC70. Voltage-gated inwardly rectifying potassium channel KCNH2 (Homo sapiens), Q12809. activation (rescue from dofetilide block), less the hit threshold, % at 10 µM. dofetilide IC70 present. AID 1511, 2009. 310,000 tested, 0.51% active;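 active = activation above the mean of controls blocked by dofetilide plus 5 SD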;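 note: thallium influx through hERG after potassium depolarization seen as dye fluorescence rise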
An asterisk follows results filed as active; i = inactive; nt = not tested or not shown. Only some compounds are listed: those with a hit (about 3.8% of all), similar ones and a draw of the others.

SMILES	KCNK3 inh	Kir21 block	KCNQ1 block	KCNK9 block	KCNQ1 pot	hERG rescue
O=C(CSc1n[nH]c(-c2ccc(S(=O)(=O)N3CCCCC3)cc2)n1)Nc1nccs1	i	1.9	i	i	i	6.5*
Cc1c(C(=O)NC2CCN(Cc3ccccc3)C2)oc2c(Cl)cccc12 (stereo not drawn)	i	-9.9*	i	i	i	-14
N/C(Cc1ccc(Cl)cc1)=N\OC(=O)c1cccc2ccccc12	i	-0.21	i	-14*	i	-3
Nc1c(C(=O)NCc2ccccc2)nnn1Cc1ccccc1	i	-1.4	i	i	i	-9
Oc1c(Br)cc(Br)cc1C=Nc1cccc2ncccc12	i	1.1	i	i	13*	4.8*
COc1ccccc1N1CCN(C(=O)CCCN2C(=O)c3cccc4cccc(c34)C2=O)CC1	i	0.99	6*	i	i	-3
COc1ccc(C(=O)N/N=C/c2ccc3cccc(OCc4ccccc4)c3n2)cc1	i	0.23	i	i	i	-3
O=C(N1CCOCC1)N1c2ccccc2Sc2ccccc21	i	-2.9	i	i	i	-1
CCCSC1=C(C#N)C(c2cccs2)C(C(=O)Nc2ccccc2)=C(C)N1 (stereo not drawn)	i	-2.3	12*	i	i	-14
COc1cccc(CNC(=O)C2Cc3ccccc3CN2C(C)=O)c1 (stereo not drawn)	i	1.2	i	i	i	-6
Cc1c(N2C(=O)/C(=C\c3ccc(N(C)C)cc3)N(C)C2=S)c(=O)n(-c2ccccc2)n1C	i	nt	nt	nt	nt	nt
O=C(Nc1ccccc1Cl)C1C(c2ccccc2)C1(Cl)Cl (stereo not drawn)	i	-0.55	6*	i	i	-11
Cc1ccc(NC(=O)c2ccccc2)cc1	i	0.1	i	i	i	-13
Cn1c(N2CCN(C(c3ccccc3)c3ccccc3)CC2)nc2c1c(=O)[nH]c(=O)n2C	i	-0.19	i	i	i	-14
CCOC(=O)C1CCCN(CCc2ccccc2)C1 (stereo not drawn)	i	0.78	i	i	i	-6
O=C(CNC(=O)c1ccccc1)OCc1nnc(-c2ccccc2)o1	i	-0.23	i	i	i	-15
COCCn1c(C)cc(C(=O)CSc2nc(C)cc(C)c2C#N)c1C	i	0.51	i	i	i	-4
NC(=O)CC(NC(=O)c1ccccc1)c1ccc(NCCN2CCCCC2)c([N+](=O)[O-])c1 (stereo not drawn)	i	-2	i	i	i	-1
S=C(NCc1cccs1)Nc1ccccc1	i	0.46	i	i	i	-7
CC(C)[C@H](NC(=O)N1c2ccccc2NC(=O)[C@@H]1C(C)C)C(=O)N1CCC[C@H]1C(=O)O	i	0.07	i	i	i	-2
CSc1nc2c(c(=O)[nH]1)C(c1ccccc1Cl)CC(=O)N2 (stereo not drawn)	i	2.3	i	i	i	9.7*
O=C(CCOc1ccccc1)N1CCN(S(=O)(=O)c2cccs2)CC1	i	0.45	i	i	i	-9
CC(=O)c1ccc2c(c1)N(CCCN1CCC(CCO)CC1)c1ccccc1S2	i	nt	nt	nt	nt	nt
CCN(CC)c1nc(C(F)(F)F)nc2c1nnn2Cc1ccccc1	i	-0.96	6*	i	i	-6
COc1ccc(CC(=O)Nc2ccc(N3CCCC3)c(C)c2)cc1	i	-9.8*	i	i	i	-5
SMILES	KCNK3 inh	Kir21 block	KCNQ1 block	KCNK9 block	KCNQ1 pot	hERG rescue
N=C1/C(=C\c2coc3ccccc3c2=O)C(=O)N=C2SC(c3ccncc3)=NN12	i	-12	16*	i	i	-50
Cc1cc(S(=O)(=O)N2CCCOC2CNC(=O)C(=O)NCc2cccs2)ccc1F (stereo not drawn)	i	0	i	i	i	-8
CCn1c(COc2ccccc2OC)nc2ccccc21	i	0.56	i	i	i	-14
O=C(Nc1nc(-c2ccccn2)cs1)c1ccc(Cl)s1	i	-1.1	i	i	i	-3
CCOC(=O)c1c(C)[nH]c(C)c1C(=O)CSc1nc2ccccc2c(=O)n1-c1ccc(Cl)cc1	i	0.05	6*	i	i	-9
CCOC(=O)C(Cc1ccccc1)NC(=O)CCCC(=O)c1ccccc1 (stereo not drawn)	i	0	8*	i	i	-16
CCOc1ccccc1NC(=O)CSc1nccn1-c1ccccc1	i	-7*	i	i	i	-15
O=C(Nc1nc(-c2cccc([N+](=O)[O-])c2)cs1)C(c1ccccc1)c1ccccc1	i	0.34	11*	i	i	-10
COc1cc(/C=C2\SC(=O)N(c3cccc(Cl)c3)C2=O)cc([N+](=O)[O-])c1O	i	nt	nt	nt	nt	nt
CC1CCc2sc(-c3n[nH]c(=S)o3)cc2C1 (stereo not drawn)	i	-2.1	i	i	i	7.4*
COc1ccc(C)cc1Nc1n[n+](-c2ccccc2)c(-c2ccc(OC)c(OC)c2OC)s1	i	-4.9*	11*	i	i	-25
CCOc1cc(/C=C2\C(=O)ON=C2C)ccc1OCc1ccccc1	i	1.1	i	i	i	-7
CC(C)(C)NCc1cc(Br)ccc1OCc1cccs1	i	-4.8*	i	i	i	-5
CCOC(=O)[C@H]1[C@H]2COc3ccc(C)cc3[C@@H]2N2C(=O)c3ccccc3NC(=O)[C@@]12C	i	nt	nt	nt	nt	nt
Cc1cccc(S(=O)(=O)Nc2cccc3c2C(=O)c2ccccc2-3)c1	i	0.72	i	i	9*	-10
CCN(CC)CCN(C(=O)c1ccc2c(c1)CCCC2)c1nc2c(C)cccc2s1	i	-0.38	8*	i	i	-14
Cc1ccc(S(=O)(=O)NCc2ccco2)cc1C	i	0.84	i	i	i	-3
O=C(Nc1cccc(C(=O)O)c1)/C(=C\c1ccc(F)cc1)NC(=O)c1ccco1	i	0.23	i	i	i	-4
Nc1nc(CSc2nnnn2-c2ccccc2)nc(N2CCCc3ccccc32)n1	-10*	nt	nt	nt	nt	nt
O=C(CN1CCCc2ccccc21)N/N=C/c1c(O)ccc2ccccc12	i	0.08	7*	i	i	-5
COc1ccc(N=Nc2nc(-c3ccccc3)c(-c3ccccc3)[nH]2)cc1	i	-0.02	6*	i	i	-6
Oc1c(Cl)cc(Cl)cc1C=Nc1ccc(Br)cc1	i	0.72	i	i	i	5.0*

Source: PubChem BioAssay
